Active and inactive are the calls of the source. The calls are words filed in the database; no cut-off is given here.

The text below walks through data of ChEMBL document CHEMBL4052830, “Dual Nicotinic Acetylcholine Receptor α4β2 Antagonists/α7 Agonists: Synthesis, Docking Studies, and Pharmacological Evaluation of Tetrahydroisoquinolines and Tetrahydroisoquinolinium Salts” (J Med Chem, 2018).

In test [1] the target is Nicotinic acetylcholine receptor alpha-4/beta-2 (Mus musculus, UniProt Q8R493+Q9ERK7). The test is described as follows: Antagonist activity at mouse alpha4beta2 nAChR expressed in HEK293 cells assessed as inhibition of (S)-nicotine-induced […] response measured up to 90 secs by FMP assay. Format: cell-based. The method, boiled down:
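Mouse α4β2 nAChR in stably expressing HEK293T cells, FLIPR Membrane Potential Blue assay. IC50 came from concentration-inhibition curves. Means of 3–5 experiments in duplicate.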

Test [2] addresses T1, Neuronal acetylcholine receptor subunit alpha-7 (Homo sapiens, UniProt P36544). The test is described as follows: Agonist activity at human alpha7 nAChR expressed in HEK293 cells co-expressing Ric-3/NACHO assessed as induction of calcium mobilization at >= 10 uM measured up to 90 secs in presence of PNU-120596 by FLIPR assay. The class given is cell-based. On the technique in general: A change in cytosolic calcium serves as a functional read-out for many receptors and channels.

Test [3] has as its target Neuronal acetylcholine receptor; alpha4/beta4 (Rattus norvegicus, UniProt P09483+P12392). The test is described as follows: Displacement of [3H]epibatidine from rat alpha4beta4 nAChR expressed in HEK293 cell membranes after 4 hrs by scintillation counting method. The method, boiled down: (§1)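 Membranes from HEK293 lines stably expressing α3β4, α4β4 or α4β2 nAChR, [3H]epibatidine competition binding. Ki came from concentration-inhibition curves. Means of 3–5 experiments in duplicate.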
A general note: Loss of bound radioactivity is the signal in a displacement assay; it reports binding, not function.

Test [4] concerns the target T1, Neuronal acetylcholine receptor subunit alpha-7. The test is described as follows: Agonist activity at human alpha7 nAChR expressed in HEK293 cells co-expressing Ric-3/NACHO assessed as induction of calcium mobilization at 0.3 to 3 uM measured up to 90 secs in presence of PNU-120596 by FLIPR assay. The class given is cell-based.
For test [5], the target named is Neuronal acetylcholine receptor; alpha4/beta2 (Rattus norvegicus, UniProt P09483+P12390). The test is described as follows: Displacement of [3H]epibatidine from rat alpha4beta2 nAChR expressed in HEK293 cell membranes after 4 hrs by scintillation counting method. The method, boiled down:
as §1

The target in test [6] is T2, Neuronal acetylcholine receptor; alpha3/beta4 (Rattus norvegicus, UniProt P04757+P12392). The test is described as follows: Antagonist activity at rat alpha3beta4 nAChR expressed in HEK293 cells assessed as inhibition of (S)-nicotine-induced […] response measured up to 90 secs by FMP assay. The class given is cell-based. An outline of the steps: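 Rat α3β4 nAChR in stably expressing HEK293 cells, FLIPR Membrane Potential Blue assay. Antagonist mode against (S)-nicotine at EC70–EC90. IC50 derived from concentration-inhibition curves. Means of 3–5 experiments in duplicate.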

The target in test [7] is T2, Neuronal acetylcholine receptor; alpha3/beta4. The test is described as follows: Displacement of [3H]epibatidine from rat alpha3beta4 nAChR expressed in HEK293 cell membranes after 4 hrs by scintillation counting method. An outline of the steps:
as §1

Test [8] has as its target T1, Neuronal acetylcholine receptor subunit alpha-7. Kind of test: Agonist activity at human alpha7 nAChR expressed in HEK293 cells co-expressing Ric-3/NACHO assessed as induction of calcium mobilization at 10 uM measured up to 90 secs in presence of PNU-120596 by FLIPR assay. Format: cell-based.
The target is the same in test [9]. Kind of test: Agonist activity at human alpha7 nAChR expressed in HEK293 cells co-expressing Ric-3/NACHO assessed as induction of calcium mobilization at 1 to 3 uM measured up to 90 secs in presence of PNU-120596 by FLIPR assay. Format: cell-based.
The test system of test [10] is Mus musculus. The test is described as follows: Anti-depressant like activity in sc dosed mouse assessed as increase in swimming activity administered 15 mins prior to testing by forced swim test. Format: functional, organism-based. The method, boiled down:
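Mouse forced swim test, n = 9–10 per group, doses 1, 3 and 10 mg/kg. Each mouse was placed in a 16 cm diameter beaker with 20 cm of water at 23.5–24.5 °C for 6 min. Camera-tracked total swim distance was scored after the first minute. Analysed by one-way ANCOVA with planned pairwise comparisons.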

Test [11] addresses T1, Neuronal acetylcholine receptor subunit alpha-7. The test is described as follows: Agonist activity at human alpha7 nAChR expressed in HEK293 cells co-expressing Ric-3/NACHO assessed as induction of calcium mobilization measured up to 90 secs in presence of PNU-120596 by FLIPR assay. Format: cell-based. The method, boiled down:
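Human α7 nAChR stably co-expressed with Ric-3 and NACHO in HEK293 cells, Ca2+/Fluo-4 fluorescence assay. Assay buffer held 3 μM PNU-120596 (α7 PAM) to slow desensitization. Agonist concentration-response curves gave EC50 and Rmax. Means of 3–5 experiments run in duplicate.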

The species entered for test [12] is Rattus norvegicus. The test is described as follows: Selectivity ratio of Ki for rat alpha3beta4 nAChR to Ki for rat alpha4beta2 nAChR.
For test [13], the species on record is Rattus norvegicus. Kind of test: Selectivity ratio of Ki for rat alpha4beta4 nAChR to Ki for rat alpha4beta2 nAChR.
The target in test [14] is T1, Neuronal acetylcholine receptor subunit alpha-7. The test is described as follows: Agonist activity at human alpha7 nAChR expressed in HEK293 cells co-expressing Ric-3/NACHO assessed as induction of calcium mobilization at 30 uM measured up to 90 secs in presence of PNU-120596 by FLIPR assay. The class given is cell-based.
Test [15] addresses Neuronal acetylcholine receptor; alpha4/beta2 (Rattus norvegicus) (UniProt P09483+P12390). Kind of test: Potency index, ratio of DHbetaE Ki to test compound Ki for rat alpha4beta2 nAChR. Format: protein-complex assay.
Test [16] deals with Neuronal acetylcholine receptor; alpha4/beta4 (Rattus norvegicus) (UniProt P09483+P12392). Kind of test: Potency index, ratio of DHbetaE Ki to test compound Ki for rat alpha4beta4 nAChR. Format: protein-complex assay.
In test [17] the test system is Mus musculus. The test is described as follows: Anti-depressant like activity in mouse assessed as increase in swimming activity at 10 mg/kg, sc administered 15 mins prior to testing by forced swim test. Format: functional, organism-based. An outline of the steps:
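Mice (n = 9–10) placed singly in a 16 cm beaker filled with water to 20 cm at 23.5–24.5 °C. Total swim distance over the 6 min test was recorded by overhead camera. Analysed by one-way ANCOVA, then planned pairwise comparisons of predicted means.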

Test [18] deals with Neuronal acetylcholine receptor; alpha3/beta4 (Rattus norvegicus) (UniProt P04757+P12392). The test is described as follows: Potency index, ratio of DHbetaE Ki to test compound Ki for rat alpha3beta4 nAChR. Format: protein-complex assay.
Test [19] in a line: Selectivity ratio of IC50 for rat alpha3beta4 nAChR to IC50 for mouse alpha4beta2 nAChR.
For test [20], the target named is Neuronal acetylcholine receptor; alpha4/beta2 (Homo sapiens, UniProt P17787+P43681). Kind of test: Displacement of [3H]cytisine from human alpha4beta2 nAChR expressed in human SH-EP1 cell membranes after 75 mins by liquid scintillation spectrometry.
Sequence of Neuronal acetylcholine receptor; alpha4/beta2 (Homo sapiens, UniProt P17787+P43681) (P17787 whole entry): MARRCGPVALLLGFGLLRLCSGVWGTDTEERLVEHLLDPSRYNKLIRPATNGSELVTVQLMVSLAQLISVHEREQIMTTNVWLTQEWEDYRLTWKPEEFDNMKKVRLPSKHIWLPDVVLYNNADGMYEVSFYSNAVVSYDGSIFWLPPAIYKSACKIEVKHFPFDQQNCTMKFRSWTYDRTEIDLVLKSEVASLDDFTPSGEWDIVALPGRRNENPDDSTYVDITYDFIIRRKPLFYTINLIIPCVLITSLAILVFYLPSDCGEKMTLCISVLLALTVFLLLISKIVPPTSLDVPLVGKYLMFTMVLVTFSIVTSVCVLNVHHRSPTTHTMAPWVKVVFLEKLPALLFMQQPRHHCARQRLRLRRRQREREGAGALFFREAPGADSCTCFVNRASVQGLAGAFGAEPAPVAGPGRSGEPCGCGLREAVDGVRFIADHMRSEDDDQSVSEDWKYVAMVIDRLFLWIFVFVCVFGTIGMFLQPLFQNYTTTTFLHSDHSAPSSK
Sequence of Neuronal acetylcholine receptor; alpha4/beta2 (Homo sapiens, UniProt P17787+P43681) (P43681 whole entry): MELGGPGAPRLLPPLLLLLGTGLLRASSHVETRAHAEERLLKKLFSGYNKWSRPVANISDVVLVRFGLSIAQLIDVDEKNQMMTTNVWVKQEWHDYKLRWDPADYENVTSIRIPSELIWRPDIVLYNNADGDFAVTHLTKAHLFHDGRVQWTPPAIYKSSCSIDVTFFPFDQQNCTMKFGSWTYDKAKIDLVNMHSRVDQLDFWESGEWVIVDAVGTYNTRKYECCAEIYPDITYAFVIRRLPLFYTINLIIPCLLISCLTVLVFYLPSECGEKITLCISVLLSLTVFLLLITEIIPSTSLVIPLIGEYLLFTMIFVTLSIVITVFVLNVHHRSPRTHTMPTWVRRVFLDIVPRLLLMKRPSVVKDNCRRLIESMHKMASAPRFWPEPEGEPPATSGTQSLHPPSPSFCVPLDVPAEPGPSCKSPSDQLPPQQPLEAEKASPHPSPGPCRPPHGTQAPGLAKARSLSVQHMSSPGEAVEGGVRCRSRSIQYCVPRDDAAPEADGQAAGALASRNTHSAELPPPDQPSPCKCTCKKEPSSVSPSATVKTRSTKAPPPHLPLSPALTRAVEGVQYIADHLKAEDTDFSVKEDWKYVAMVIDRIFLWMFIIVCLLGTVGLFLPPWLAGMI

T2 sequence (P04757 whole entry): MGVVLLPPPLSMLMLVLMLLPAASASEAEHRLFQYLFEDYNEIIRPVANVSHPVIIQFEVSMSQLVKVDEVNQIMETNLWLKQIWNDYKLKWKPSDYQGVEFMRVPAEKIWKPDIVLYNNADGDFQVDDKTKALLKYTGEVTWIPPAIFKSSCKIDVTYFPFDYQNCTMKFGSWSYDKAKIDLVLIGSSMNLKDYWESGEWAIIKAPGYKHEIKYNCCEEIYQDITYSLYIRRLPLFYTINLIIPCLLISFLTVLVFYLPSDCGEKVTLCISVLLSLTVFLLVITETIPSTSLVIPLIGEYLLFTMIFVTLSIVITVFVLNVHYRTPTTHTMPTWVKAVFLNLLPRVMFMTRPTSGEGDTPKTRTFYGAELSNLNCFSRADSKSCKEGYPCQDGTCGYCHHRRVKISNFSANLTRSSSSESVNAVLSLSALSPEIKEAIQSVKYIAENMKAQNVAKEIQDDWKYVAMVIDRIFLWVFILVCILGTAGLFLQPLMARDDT
T2 sequence (P12392 whole entry): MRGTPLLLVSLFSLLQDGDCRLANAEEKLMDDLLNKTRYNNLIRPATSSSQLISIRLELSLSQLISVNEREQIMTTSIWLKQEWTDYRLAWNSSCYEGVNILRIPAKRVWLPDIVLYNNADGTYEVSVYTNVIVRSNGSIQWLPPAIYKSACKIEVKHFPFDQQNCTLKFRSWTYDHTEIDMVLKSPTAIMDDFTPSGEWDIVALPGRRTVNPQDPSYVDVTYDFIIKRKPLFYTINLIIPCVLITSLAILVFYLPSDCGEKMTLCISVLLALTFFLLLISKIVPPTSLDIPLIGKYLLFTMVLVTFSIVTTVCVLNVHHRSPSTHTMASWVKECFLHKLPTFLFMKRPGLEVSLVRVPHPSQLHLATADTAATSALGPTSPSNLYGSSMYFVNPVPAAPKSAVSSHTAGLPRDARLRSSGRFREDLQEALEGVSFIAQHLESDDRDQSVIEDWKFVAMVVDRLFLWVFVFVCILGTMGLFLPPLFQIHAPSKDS
T1 sequence (P36544 whole entry): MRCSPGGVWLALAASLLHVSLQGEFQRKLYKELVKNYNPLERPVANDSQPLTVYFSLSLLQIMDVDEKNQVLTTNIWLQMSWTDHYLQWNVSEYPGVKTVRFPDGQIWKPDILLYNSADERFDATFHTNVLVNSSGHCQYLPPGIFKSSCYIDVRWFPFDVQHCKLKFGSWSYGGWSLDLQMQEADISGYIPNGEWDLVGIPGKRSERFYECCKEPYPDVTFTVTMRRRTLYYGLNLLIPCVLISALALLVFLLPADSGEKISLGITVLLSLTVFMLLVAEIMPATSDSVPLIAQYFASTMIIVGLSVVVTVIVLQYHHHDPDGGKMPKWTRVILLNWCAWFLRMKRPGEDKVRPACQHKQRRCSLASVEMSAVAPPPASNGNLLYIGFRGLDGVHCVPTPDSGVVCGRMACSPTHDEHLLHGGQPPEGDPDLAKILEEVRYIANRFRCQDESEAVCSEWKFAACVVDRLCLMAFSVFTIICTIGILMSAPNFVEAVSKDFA
Sequence of Nicotinic acetylcholine receptor alpha-4/beta-2 (Q9ERK7 whole entry): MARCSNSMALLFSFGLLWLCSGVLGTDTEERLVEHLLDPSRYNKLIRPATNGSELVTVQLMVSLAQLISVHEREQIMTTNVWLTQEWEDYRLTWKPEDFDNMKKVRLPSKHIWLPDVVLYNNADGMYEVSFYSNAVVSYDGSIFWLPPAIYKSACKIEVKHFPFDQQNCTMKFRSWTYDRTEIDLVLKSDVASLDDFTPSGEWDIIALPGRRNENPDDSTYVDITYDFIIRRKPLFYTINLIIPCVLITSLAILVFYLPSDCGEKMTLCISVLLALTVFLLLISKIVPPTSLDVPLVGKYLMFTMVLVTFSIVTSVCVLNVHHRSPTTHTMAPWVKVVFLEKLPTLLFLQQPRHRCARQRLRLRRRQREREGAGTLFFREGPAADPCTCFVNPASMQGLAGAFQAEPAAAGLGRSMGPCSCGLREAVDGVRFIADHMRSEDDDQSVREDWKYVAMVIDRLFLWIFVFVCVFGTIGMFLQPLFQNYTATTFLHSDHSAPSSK
Sequence of Nicotinic acetylcholine receptor alpha-4/beta-2 (Q8R493 whole entry): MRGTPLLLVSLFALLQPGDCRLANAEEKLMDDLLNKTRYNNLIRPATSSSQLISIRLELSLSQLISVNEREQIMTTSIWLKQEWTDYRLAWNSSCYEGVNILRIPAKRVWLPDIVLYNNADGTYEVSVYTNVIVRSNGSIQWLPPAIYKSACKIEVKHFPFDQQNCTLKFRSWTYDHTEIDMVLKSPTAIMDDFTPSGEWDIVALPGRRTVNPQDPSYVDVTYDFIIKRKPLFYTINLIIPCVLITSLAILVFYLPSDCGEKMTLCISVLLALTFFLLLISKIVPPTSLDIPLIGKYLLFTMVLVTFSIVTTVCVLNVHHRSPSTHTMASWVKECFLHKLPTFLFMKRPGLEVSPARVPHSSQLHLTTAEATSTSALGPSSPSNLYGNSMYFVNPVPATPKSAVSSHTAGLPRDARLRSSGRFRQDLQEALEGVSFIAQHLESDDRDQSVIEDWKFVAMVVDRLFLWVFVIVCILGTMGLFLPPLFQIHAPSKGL
Sequence of Neuronal acetylcholine receptor; alpha4/beta4 (P09483 whole entry): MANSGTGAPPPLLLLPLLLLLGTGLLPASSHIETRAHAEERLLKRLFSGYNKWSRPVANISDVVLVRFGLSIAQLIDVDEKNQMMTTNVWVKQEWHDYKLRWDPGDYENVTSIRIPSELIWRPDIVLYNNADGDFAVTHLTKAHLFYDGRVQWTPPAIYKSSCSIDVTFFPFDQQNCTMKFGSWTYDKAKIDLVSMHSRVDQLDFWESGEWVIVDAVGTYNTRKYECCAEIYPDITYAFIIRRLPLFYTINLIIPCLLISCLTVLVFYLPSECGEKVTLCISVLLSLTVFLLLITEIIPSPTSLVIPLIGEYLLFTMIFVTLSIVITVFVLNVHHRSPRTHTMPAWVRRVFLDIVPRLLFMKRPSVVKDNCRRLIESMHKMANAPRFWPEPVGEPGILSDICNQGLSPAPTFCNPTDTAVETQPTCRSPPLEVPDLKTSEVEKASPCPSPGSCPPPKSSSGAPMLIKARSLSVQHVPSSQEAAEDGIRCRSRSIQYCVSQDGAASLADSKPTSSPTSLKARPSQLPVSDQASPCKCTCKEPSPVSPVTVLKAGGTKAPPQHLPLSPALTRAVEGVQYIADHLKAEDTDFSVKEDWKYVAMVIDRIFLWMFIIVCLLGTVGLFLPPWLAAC
Sequence of Neuronal acetylcholine receptor; alpha4/beta4 (P12392 whole entry): as the sequence (P12392 whole entry) above
Sequence of Neuronal acetylcholine receptor; alpha4/beta2 (Rattus norvegicus, UniProt P09483+P12390) (P09483 whole entry): as the sequence (P09483 whole entry) above
Sequence of Neuronal acetylcholine receptor; alpha4/beta2 (Rattus norvegicus, UniProt P09483+P12390) (P12390 whole entry): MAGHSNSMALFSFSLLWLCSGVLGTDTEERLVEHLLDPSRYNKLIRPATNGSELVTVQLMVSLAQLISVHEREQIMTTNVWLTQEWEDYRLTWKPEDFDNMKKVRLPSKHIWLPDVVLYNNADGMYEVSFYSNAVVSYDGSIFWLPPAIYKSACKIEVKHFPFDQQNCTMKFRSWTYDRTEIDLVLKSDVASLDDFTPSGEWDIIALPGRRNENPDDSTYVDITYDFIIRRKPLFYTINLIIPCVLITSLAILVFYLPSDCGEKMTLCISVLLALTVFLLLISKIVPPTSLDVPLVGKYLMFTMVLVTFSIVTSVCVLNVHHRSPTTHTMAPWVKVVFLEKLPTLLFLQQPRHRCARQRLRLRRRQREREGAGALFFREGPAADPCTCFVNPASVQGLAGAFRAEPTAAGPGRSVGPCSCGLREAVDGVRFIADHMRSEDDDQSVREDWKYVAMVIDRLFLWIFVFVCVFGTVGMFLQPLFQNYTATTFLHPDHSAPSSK

Take `COc1cc2c(cc1OCc1ccccc1)C1CCC[N+]1(C)CC2` (configuration not stated): the values for the IC50 in [1] and in test [6] were 5.7 µM and 300 µM, respectively. Further, the outcome in test [2] was inactive. Further, the Ki in [3] was 300 µM; in test [5], 11000 nM; in test [7], 300 µM. For the same molecule, in test [4], the Activity entry was “Dose-dependent effect”.
For `COc1ccc(CC2c3cc(OC)c(OC)cc3CC[N+]2(C)C)cc1OC` (configuration not stated), the IC50 in test [1] and in test [6] was more than 100 µM each time. The result in test [8] was Active. Further, the values for the Ki in test [3], in test [5] and in test [7] were more than 100 µM, more than 100000 nM and more than 100 µM, respectively.
As for `COc1cc2c(cc1OCc1ccccc1)CC[N+]1(C)CCCC21` (configuration not stated), the half-inhibitory concentration (IC50) in test [1] is 3.1 µM; in test [6] it was 300 µM. Also, the result in test [2] was inactive. For the same molecule, the figures for the Ki in test [3], in test [5] and in [7] were 300 µM, 2100 nM and 300 µM, respectively. Also, the Activity entry in [4] is “Dose-dependent effect”.
For `COc1cc2c(cc1OCc1ccccc1)C[N+](C)(C)CC2`, the IC50 in test [1] is 30 µM; in test [6] it was more than 300 µM. Also, the result in test [2] was inactive. Further, the figures for the Ki in test [3], in test [5] and in [7] were 17 µM, 4500 nM and 30 µM, respectively.
Regarding `COc1cc2c(cc1OCc1ccccc1)CC[N+](C)(C)C2`, the IC50 in test [1] was 7.2 µM; in test [6], more than 300 µM. For the same molecule, in test [2], the outcome was inactive. In addition, the Ki in [3] came to 50 µM; in [5], 470 nM; in [7], 30 µM. Besides, the Activity entry in test [4] and in [9] was “Dose-dependent effect” throughout.
As for `c1c2c(cc3c1OCO3)[C@H]1CCCN1CC2`, the values for the IC50 in [1] and in test [6] were 1.3 µM and more than 100 µM, respectively. For the same molecule, in test [8], the result was Active. The Ki was 6.6 µM in test [3], 170 nM in test [5] and 100 µM in test [7]. The Activity entry in the test with Mus musculus [10] is “Dose-dependent effect”.
Regarding `C[N+]1(C)CCc2cc3c(cc2C1)OCO3`, the IC50 in test [1] was 12 µM; in [6], more than 300 µM. Also, the Ki in [3] was found to be 30 µM; in test [5], 380 nM; in [7] it was 50 µM. In addition, the EC50 in test [11] was 2600 nM. Besides, the Ratio Ki was 130 in the test listed under Rattus norvegicus [12] and 80 in the test filed under Rattus norvegicus [13].
Consider `COc1ccc2c(c1)C1CCCN1CC2` (configuration not stated), for which the results for the IC50 in test [1] and in test [6] were 9.1 µM and more than 100 µM, respectively. Besides, the results for the Ki in [3], in [5] and in test [7] were 3.3 µM, 1400 nM and 100 µM, respectively. In addition, in test [14], the result was Active.
As to `C[N+]12CCC[C@@H]1c1cc3c(cc1CC2)OCO3` (some centres not stated), the Ratio Ki in test [15], in test [16] and in [18] was 10 each time. For the same molecule, the IC50 amounted to 0.22 µM in test [1] and 50 µM in test [6]. In addition, the Ki stood at 2.7 µM in test [3], 45 nM in test [5] and 11 µM in test [7]. Moreover, the EC50 in test [11] was 1600 nM. For the same molecule, the result with Mus musculus [17] was Active. The Ratio IC50 in test [19] came out at 230.
Regarding `c1c2c(cc3c1OCO3)[C@@H]1CCCN1CC2`, the IC50 is 30 µM in test [1] and more than 100 µM in test [6]. Besides, the Ki was 100 µM in test [3], 4500 nM in test [5] and more than 100 µM in test [7]. The outcome in [14] was Active.
For the molecule `COc1cc2c(cc1O)CCN1CC=C3C=C[C@H](OC)C[C@]321` [ERYSODINE], the affinity in [20] corresponds to a Ki of 50 nM.
As to `C[N+]12CCCC1c1cc3c(cc1CC2)OCO3` (configuration not stated), the values for the Ratio Ki (in test [15]; in the test filed under Rattus norvegicus [12]; in the test listed under Rattus norvegicus [13]) were 5, 210 and 360, respectively. Also, the IC50 in test [1] came to 0.52 µM; in test [6], 30 µM. The Ki in test [3] was found to be 50 µM; in test [5], 140 nM; in test [7], 30 µM. For the same molecule, the EC50 in test [11] is 2600 nM.

What is called IC50 is the midpoint of a concentration-inhibition curve. For orientation: Ki means the dissociation constant of the complex between target and ligand, obtained from inhibition or displacement. Higher therefore signals lower affinity. In general, EC50 refers to the midpoint of the concentration-response curve.
